Here are results for two molecules from ChEMBL document CHEMBL3352365, “Formononetin attenuates osteoclastogenesis via suppressing the RANKL-induced activation of NF-κB, c-Fos, and nuclear factor of activated T-cells cytoplasmic 1 signaling pathway” (J Nat Prod, 2014).

Data set [1] deals with T1, Tumor necrosis factor ligand superfamily member 11 (Mus musculus) (UniProt O35235).
T1 sequence (whole entry): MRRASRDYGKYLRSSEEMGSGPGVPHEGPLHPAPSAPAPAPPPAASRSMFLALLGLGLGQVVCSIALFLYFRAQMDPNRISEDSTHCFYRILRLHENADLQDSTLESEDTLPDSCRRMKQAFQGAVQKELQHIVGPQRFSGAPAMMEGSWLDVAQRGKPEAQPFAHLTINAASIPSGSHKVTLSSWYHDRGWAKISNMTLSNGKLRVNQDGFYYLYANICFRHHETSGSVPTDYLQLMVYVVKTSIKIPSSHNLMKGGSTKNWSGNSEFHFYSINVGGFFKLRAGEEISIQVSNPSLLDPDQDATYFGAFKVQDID
The data set can be described thus: Inhibition of RANKL-stimulated JNK in ICR mouse BMMC assessed as reduction in c-Jun phosphorylation at 1 to 20 uM incubated for 12 hrs by Western blotting method. In general terms: A western blot detects proteins with antibodies after separation by electrophoresis.

Data set [2] addresses T1, Tumor necrosis factor ligand superfamily member 11 (Mus musculus). The data set can be described thus: Inhibition of RANKL-induced NFATc1 protein expression in ICR mouse BMMC at 1 to 20 uM incubated for 12 hrs by Western blotting method. Type of data set: functional.
The test system of data set [3] is BMMC. The data set can be described thus: Inhibition of RANKL/M-CSF-stimulated osteoclastogenesis in ICR mouse BMMC assessed as reduction in TRAP positive multinucleated cells at 1 to 20 uM incubated for 7 days by light microscopy. Type of data set: functional. The gist of the method: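 JNK inhibitor SP600125 used as reference. For blots, BMMs were incubated with RANKL 100 ng/mL for 12 h, then SP600125 for 4 h; lysates probed for phospho-c-Jun, c-Jun, c-Fos and NFATc1, with β-actin as control. For TRAP counts, BMMs were given RANKL 1 h, then SP600125 (1, 10, 20 μM) with M-CSF 30 ng/mL.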

Data set [4] concerns the target T1, Tumor necrosis factor ligand superfamily member 11 (Mus musculus). The data set can be described thus: Inhibition of RANKL-induced c-FOS protein expression in ICR mouse BMMC at 1 to 20 uM incubated for 12 hrs by Western blotting method. The class given is functional.
Data set [5] shares this target. The data set can be described thus: Inhibition of RANKL-induced c-FOS protein expression in ICR mouse BMMC at 1 to 10 uM incubated for 12 hrs by Western blotting method. Type of data set: functional. Put shortly:
(§1)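 BMMs prestimulated with RANKL 100 ng/mL for 12 h, then treated at the indicated times and concentrations. Whole-cell lysates (20 μg/lane) run on 10% SDS-PAGE and blotted to nitrocellulose. Probed with anti-c-Fos and anti-NFATc1 (1:1000), β-actin as internal control, ECL detection.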

The target in data set [6] is Transcription factor p65 (Mus musculus) (UniProt Q04207). As to the kind of experiment: Inhibition of RANKL-stimulated NFkappaB p65 phosphorylation in ICR mouse BMMC at 1 to 10 uM incubated for 4 hrs by Western blotting method.
Data set [7] addresses T2, Nuclear factor NF-kappa-B complex (Homo sapiens) (UniProt Q00653+P19838+Q04206). The data set can be described thus: Inhibition of RANKL-stimulated NFkappaB (unknown origin) expressed in ICR mouse BMMC assessed as reduction in transcriptional activity at 1 to 10 uM incubated for 12 hrs by SEAP based reporter gene assay. Put shortly: (§2)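 BMMs (5 × 10^5 cells/well) stimulated with RANKL 100 ng/mL for 1 h, then transfected (Lipofectamine 2000) with 300 ng pNF-κB-SEAP-NPT (four NF-κB sites) or control SEAP-NPT. After 24 h, treated (0, 1, 5, 10 μM) for 12 h at 37 °C with M-CSF and RANKL. Supernatant SEAP fluorescence read at ex 360/em 449 nm, given as % of control. Two experiments.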

In data set [8] the test system is BMMC. As to the kind of experiment: (§3) Inhibition of RANKL/M-CSF-stimulated IL-6 protein expression in ICR mouse BMMC at 1 to 10 uM incubated for 48 hrs by ELISA method relative to untreated control. The class given is functional. The gist of the method:
(§4)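 BMMs (3 × 10^5 cells/well) prestimulated with RANKL 100 ng/mL for 1 h, then treated (1, 5, 10 μM) with M-CSF 30 ng/mL. Cytokines and chemokines in culture medium measured by ELISA. Methods give 7 days of treatment; legend gives 48 h. Mean ± SEM of two independent experiments; Student's t test.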
(In general: In an ELISA, binding on a coated surface is turned into a signal by an enzyme label.)

Data set [9] in a line: as §3. Type of data set: functional. The gist of the method: as §4
In data set [10] the target is MAP kinase p38 (Mus musculus) (UniProt P47811+O08911+Q9WUI1+Q9Z1B7). As to the kind of experiment: Inhibition of RANKL-stimulated p38 phosphorylation in ICR mouse BMMC at 1 to 10 uM incubated for 12 hrs by Western blotting method. Type of data set: protein assay. The gist of the method: (§5)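 BMMs stimulated with RANKL (100 ng/mL) for 1 h, then treated for 12 h. Whole-cell lysates run on 10% SDS-PAGE and probed (1:1000) for phospho- and total AKT, ERK, JNK and p38, with ECL detection. Blots representative of at least two experiments.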

The test system of data set [11] is BMMC. The data set can be described thus: Inhibition of RANKL/M-CSF-stimulated osteoclastogenesis in ICR mouse BMMC assessed as reduction in TRAP positive multinucleated cells at 1 to 10 uM incubated for 7 days by light microscopy. Type of data set: functional. Put shortly: (§6)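 BMMs from 6-week-old ICR mouse femurs/tibiae (M-CSF expanded; 5 × 10^5 cells/well) stimulated with RANKL 100 ng/mL for 1 h, then treated (1, 5, 10 μM) with M-CSF 30 ng/mL for 7 days. Fixed and TRAP-stained; TRAP+ cells with ≥3 nuclei counted by light microscopy. Mean ± SEM, two experiments.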

In data set [12] the target is T1, Tumor necrosis factor ligand superfamily member 11 (Mus musculus). As to the kind of experiment: Inhibition of RANKL-stimulated ERK phosphorylation in ICR mouse BMMC at 1 to 10 uM incubated for 12 hrs by Western blotting method. Put shortly:
as §5

For data set [13], the system named is BMMC. The data set can be described thus: (§7) Inhibition of RANKL/M-CSF-stimulated TNFalpha protein expression in ICR mouse BMMC at 1 to 10 uM incubated for 48 hrs by ELISA method relative to untreated control. The class given is functional. The gist of the method: as §4
Data set [14] can be described thus: as §7. Type of data set: functional. Put shortly: as §4
The target of data set [15] is T1, Tumor necrosis factor ligand superfamily member 11 (Mus musculus). The data set can be described thus: Inhibition of RANKL-induced NFATc1 protein expression in ICR mouse BMMC at 1 to 10 uM incubated for 12 hrs by Western blotting method. Type of data set: functional. The gist of the method:
as §1

Data set [16] has the same target. The data set can be described thus: Inhibition of RANKL-induced c-FOS mRNA expression in ICR mouse BMMC at 5 uM incubated for 12 hrs by qRT-PCR method. The class given is functional. Put shortly: (§8)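 BMMs stimulated with RANKL (100 ng/mL) for 12 h, then treated at the indicated times and concentrations. c-Fos and NFATc1 mRNA quantified by real-time PCR.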
Data set [17] shares this target. The data set can be described thus: Inhibition of RANKL-stimulated JNK phosphorylation in ICR mouse BMMC at 1 to 10 uM incubated for 12 hrs by Western blotting method. The gist of the method: as §5
Data set [18] is described as follows: Toxicity against ICR mouse BMMC assessed as reduction in cell viability up to 100 uM after 72 hrs by WST8 assay. Put shortly: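 BMMs cultured with RANKL (100 ng/mL) and test compound at 0, 1, 5, 10 and 100 μM for 72 h. Viability read by WST-8 (CCK-8) assay.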
(In general: Tetrazolium assays rely on reduction of a dye to a coloured formazan, in cell work by metabolically active cells.)

Data set [19] has as its system BMMC. As to the kind of experiment: (§9) Inhibition of RANKL/M-CSF-stimulated MCP1 protein expression in ICR mouse BMMC at 1 to 10 uM incubated for 48 hrs by ELISA method relative to untreated control. The class given is functional. Put shortly:
as §4

Data set [20] in a line: as §9. Type of data set: functional. The gist of the method: as §4
In data set [21] the target is T2, Nuclear factor NF-kappa-B complex (Homo sapiens). As to the kind of experiment: Inhibition of RANKL-stimulated NFkappaB (unknown origin) expressed in ICR mouse BMMC assessed as reduction in transcriptional activity at 1 to 10 uM incubated for 12 hrs by SEAP based reporter gene assay relative to untreated control. Put shortly:
as §2

In a further data set the test system is Osteoblast. The data set can be described thus: Increase in OPG protein expression in RANKL-stimulated mouse primary osteoblasts co-cultured with ICR mouse BMMC at 1 to 10 uM incubated for 48 hrs by ELISA method relative to untreated control. Type of data set: functional. The gist of the method: (§10)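 Coculture of BMMs (3 × 10^5 cells/well) with calvarial osteoblasts from 1-day-old mice (2.5 × 10^4 cells/well). Cells prestimulated with RANKL 100 ng/mL for 1 h, then treated for 48 h with M-CSF 30 ng/mL present. RANKL measured in cell lysate and OPG in culture medium, both by ELISA. Mean ± SEM of two independent experiments; Student's t test.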

Data set [22] concerns BMMC. As to the kind of experiment: (§11) Inhibition of RANKL/M-CSF-stimulated MIP-1alpha protein expression in ICR mouse BMMC at 1 to 10 uM incubated for 48 hrs by ELISA method relative to untreated control. Type of data set: functional. The gist of the method: as §4
Data set [23] in a line: as §11. Type of data set: functional. Put shortly:
as §4

For data set [24], the target named is T1, Tumor necrosis factor ligand superfamily member 11 (Mus musculus). The data set can be described thus: Inhibition of RANKL-stimulated IkappaBalpha degradation in ICR mouse BMMC at 1 to 10 uM incubated for 4 hrs by Western blotting method.
The test system of data set [25] is BMMC. The data set can be described thus: (§12) Inhibition of RANKL/M-CSF-stimulated RANTES protein expression in ICR mouse BMMC at 1 to 10 uM incubated for 48 hrs by ELISA method relative to untreated control. Type of data set: functional. Put shortly:
as §4

Data set [26] is described as follows: as §12. Type of data set: functional. Put shortly:
as §4

In data set [27] the target is T1, Tumor necrosis factor ligand superfamily member 11 (Mus musculus). The data set can be described thus: Inhibition of RANKL-induced NFATc1 mRNA expression in ICR mouse BMMC at 5 uM incubated for 12 hrs by qRT-PCR method. Type of data set: functional. Put shortly:
as §8

Data set [28] relates to BMMC. As to the kind of experiment: Inhibition of RANKL protein expression in ICR mouse BMMC co-cultured with primary osteoblasts at 1 to 10 uM incubated for 48 hrs by ELISA method. The class given is functional. The gist of the method:
as §10

Data set [29] can be described thus: Inhibition of RANKL/M-CSF-stimulated osteoclastogenesis in ICR mouse BMMC assessed as reduction in TRAP positive multinucleated cells at 1 to 10 uM incubated for 7 days by light microscopy relative to untreated control. The class given is functional. Put shortly:
as §6

The target of data set [30] is RAC-alpha serine/threonine-protein kinase (Mus musculus) (UniProt P31750). The data set can be described thus: Inhibition of RANKL-stimulated AKT phosphorylation in ICR mouse BMMC at 1 to 10 uM incubated for 12 hrs by Western blotting method. Put shortly:
as §5

Data set [31] in a line: Inhibition of RANKL protein expression in ICR mouse BMMC co-cultured with primary osteoblasts at 1 to 10 uM incubated for 48 hrs by ELISA method relative to untreated control. Type of data set: functional. Put shortly: as §10
In data set [32] the test system is BMMC. The data set can be described thus: (§13) Inhibition of RANKL/M-CSF-stimulated IL-1beta protein expression in ICR mouse BMMC at 1 to 10 uM incubated for 48 hrs by ELISA method relative to untreated control. The class given is functional. Put shortly: as §4
The nature of data set [33]: as §13. Type of data set: functional. The gist of the method:
as §4

Calls of active or inactive are those of the source. The rule behind the calls is not given here.

T2 sequence (P19838 whole entry, looked up): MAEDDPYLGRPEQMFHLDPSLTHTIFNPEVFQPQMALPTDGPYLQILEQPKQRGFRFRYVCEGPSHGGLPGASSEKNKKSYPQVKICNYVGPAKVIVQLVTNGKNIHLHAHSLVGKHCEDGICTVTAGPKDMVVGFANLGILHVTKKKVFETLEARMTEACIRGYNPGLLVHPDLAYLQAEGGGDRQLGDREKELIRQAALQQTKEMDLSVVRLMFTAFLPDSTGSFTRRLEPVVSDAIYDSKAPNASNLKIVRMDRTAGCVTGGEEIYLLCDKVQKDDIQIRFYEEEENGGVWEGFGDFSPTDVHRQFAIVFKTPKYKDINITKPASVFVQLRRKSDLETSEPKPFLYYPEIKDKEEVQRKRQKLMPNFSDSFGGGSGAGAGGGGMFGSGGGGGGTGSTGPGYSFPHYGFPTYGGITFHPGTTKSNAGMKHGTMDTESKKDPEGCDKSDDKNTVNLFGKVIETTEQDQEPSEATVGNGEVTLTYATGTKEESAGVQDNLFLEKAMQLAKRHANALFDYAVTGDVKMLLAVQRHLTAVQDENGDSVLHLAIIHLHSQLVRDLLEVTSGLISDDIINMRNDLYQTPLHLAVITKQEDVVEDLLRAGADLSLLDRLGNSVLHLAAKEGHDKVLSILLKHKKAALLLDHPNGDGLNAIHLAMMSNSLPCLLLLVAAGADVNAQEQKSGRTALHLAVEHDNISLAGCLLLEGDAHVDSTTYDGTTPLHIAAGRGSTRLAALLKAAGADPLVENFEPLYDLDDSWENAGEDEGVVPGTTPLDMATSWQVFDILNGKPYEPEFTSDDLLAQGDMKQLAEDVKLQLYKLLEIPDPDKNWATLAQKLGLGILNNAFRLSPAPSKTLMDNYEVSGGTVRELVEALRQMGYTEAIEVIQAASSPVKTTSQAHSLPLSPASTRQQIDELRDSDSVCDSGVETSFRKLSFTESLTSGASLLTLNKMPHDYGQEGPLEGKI
T2 sequence (Q00653 whole entry, looked up): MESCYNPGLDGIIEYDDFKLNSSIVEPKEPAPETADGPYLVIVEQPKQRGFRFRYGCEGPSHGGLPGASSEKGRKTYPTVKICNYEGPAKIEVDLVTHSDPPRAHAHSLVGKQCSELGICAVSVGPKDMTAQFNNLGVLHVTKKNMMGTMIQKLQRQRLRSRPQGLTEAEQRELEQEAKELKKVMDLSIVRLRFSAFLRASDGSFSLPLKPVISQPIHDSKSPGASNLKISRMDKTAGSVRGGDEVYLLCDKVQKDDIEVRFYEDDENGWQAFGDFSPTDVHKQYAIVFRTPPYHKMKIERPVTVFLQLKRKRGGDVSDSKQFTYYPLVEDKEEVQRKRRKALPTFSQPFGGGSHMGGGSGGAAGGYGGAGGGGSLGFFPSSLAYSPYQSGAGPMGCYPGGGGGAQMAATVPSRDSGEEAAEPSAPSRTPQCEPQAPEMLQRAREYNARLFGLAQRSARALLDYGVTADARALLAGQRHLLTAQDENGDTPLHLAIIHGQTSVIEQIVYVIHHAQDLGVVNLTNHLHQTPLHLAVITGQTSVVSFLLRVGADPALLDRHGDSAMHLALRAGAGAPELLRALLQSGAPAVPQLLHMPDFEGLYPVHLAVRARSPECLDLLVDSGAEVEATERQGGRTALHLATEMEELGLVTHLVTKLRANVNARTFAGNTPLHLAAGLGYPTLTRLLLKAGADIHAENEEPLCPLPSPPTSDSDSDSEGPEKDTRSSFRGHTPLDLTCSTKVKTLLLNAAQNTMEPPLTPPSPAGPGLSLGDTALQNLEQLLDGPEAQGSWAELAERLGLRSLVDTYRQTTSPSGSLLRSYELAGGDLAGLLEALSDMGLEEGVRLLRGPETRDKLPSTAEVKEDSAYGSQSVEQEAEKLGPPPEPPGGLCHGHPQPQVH
T2 sequence (Q04206 whole entry, looked up): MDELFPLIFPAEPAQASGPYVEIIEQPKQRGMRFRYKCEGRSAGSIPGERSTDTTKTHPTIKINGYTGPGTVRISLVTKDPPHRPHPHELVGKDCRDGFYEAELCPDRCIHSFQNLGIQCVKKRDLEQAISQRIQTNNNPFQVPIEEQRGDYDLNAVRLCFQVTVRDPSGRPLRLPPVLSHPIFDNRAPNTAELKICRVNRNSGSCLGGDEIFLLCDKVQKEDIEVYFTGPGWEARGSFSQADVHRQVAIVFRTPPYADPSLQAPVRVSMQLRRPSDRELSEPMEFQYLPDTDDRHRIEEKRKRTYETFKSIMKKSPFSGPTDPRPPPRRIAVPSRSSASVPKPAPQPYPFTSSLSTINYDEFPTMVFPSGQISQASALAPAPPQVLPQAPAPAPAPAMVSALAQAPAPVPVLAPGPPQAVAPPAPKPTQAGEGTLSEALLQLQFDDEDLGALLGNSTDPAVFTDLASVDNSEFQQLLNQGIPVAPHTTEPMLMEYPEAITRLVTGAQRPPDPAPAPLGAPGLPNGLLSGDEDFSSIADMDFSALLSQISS
RAC-alpha serine/threonine-protein kinase (Mus musculus), sequence (P31750 whole entry): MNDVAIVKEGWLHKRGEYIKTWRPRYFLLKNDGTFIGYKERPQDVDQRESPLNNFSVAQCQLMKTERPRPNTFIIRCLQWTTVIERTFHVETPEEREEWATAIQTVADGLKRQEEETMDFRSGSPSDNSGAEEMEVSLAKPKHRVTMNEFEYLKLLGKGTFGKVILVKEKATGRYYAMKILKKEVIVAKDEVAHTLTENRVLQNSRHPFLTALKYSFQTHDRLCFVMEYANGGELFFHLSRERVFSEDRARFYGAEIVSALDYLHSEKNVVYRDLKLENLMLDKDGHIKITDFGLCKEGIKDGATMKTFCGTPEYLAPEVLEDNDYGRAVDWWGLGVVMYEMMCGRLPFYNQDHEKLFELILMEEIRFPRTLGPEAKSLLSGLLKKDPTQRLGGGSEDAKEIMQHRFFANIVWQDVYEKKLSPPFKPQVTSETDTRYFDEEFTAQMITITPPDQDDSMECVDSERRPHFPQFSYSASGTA
Transcription factor p65 (Mus musculus), sequence (Q04207 whole entry): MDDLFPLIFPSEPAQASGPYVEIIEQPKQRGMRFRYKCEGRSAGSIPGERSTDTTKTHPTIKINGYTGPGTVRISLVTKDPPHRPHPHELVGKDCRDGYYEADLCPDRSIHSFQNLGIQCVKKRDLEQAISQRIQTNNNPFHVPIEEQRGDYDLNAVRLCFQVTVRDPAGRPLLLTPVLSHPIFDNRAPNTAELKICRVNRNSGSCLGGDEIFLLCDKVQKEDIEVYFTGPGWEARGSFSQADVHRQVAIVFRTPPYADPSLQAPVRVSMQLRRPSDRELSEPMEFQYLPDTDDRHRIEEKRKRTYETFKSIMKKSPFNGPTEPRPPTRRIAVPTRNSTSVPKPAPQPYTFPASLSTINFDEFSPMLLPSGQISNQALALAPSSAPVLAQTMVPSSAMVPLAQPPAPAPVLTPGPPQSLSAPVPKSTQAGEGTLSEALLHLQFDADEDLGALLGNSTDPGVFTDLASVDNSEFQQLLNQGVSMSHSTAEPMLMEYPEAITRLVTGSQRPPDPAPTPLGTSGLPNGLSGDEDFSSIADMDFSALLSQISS

With `Oc1c2ccccc2c2c3c(cccc13)N=N2`, the inhibition result (in data set [1]; in data set [2]; with BMMC [3]; in data set [4]) was “Active” each time.
As for `COc1ccc(-c2coc3cc(O)ccc3c2=O)cc1` [FORMONONETIN], the inhibition entry (in [5]; in data set [7]; in the data set with BMMC [8]; in [10]; in the data set with BMMC [11]; in data set [12]) was “Dose-dependent effect” each time. For the same molecule, the inhibition entry (with BMMC [13]; in [15]; in [17]; with BMMC [19]; in the data set on BMMC [22]; with BMMC [25]) was “Dose-dependent effect” in each case. Further, the inhibition result (in the data set with BMMC [28]; in data set [30]; in the data set on BMMC [32]) was “Dose-dependent effect” in each case. Further, the inhibition entry in [6], in data set [16], in data set [24] and in data set [27] was “Active” in each case. Also, the “inhibition (INH)” value was determined as 9.2% in data set [9]; 27.1% in data set [14]; 27.4% in [20]; 23.1% in data set [23]; 7.1% in data set [26]; 25.1% in [33]. In addition, in data set [18], the Activity result is listed as “Non-toxic”. Also, the fold change (FC) came to 1.3 in [21], 1.2 with Osteoblast, 1.3 in data set [29] and 1.5 in [31].
